“Also recorded” adds a separate entry of the source. Marks after values point to notes of the source that are not given here.
Experiments:
[1] = phase I dose escalation: DLTs, MTD and treatment-emergent adverse events; type: in vivo, human
[2] = plasma pharmacokinetics in patients; type: in vivo, human; conditions: for CL/F: day 22 of cycle 1, plasma, arithmetic mean (CV%); for half-life: in vivo
Gli-1 mRNA = assay: pharmacodynamics: Gli-1 expression in skin and tumor biopsies; type: in vivo, human
Method in brief: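 Normal skin was biopsied before treatment and 3 weeks into cycle 1 of once-daily oral dosing. RNA was extracted and Gli-1 mRNA measured by RT-PCR. In the biopsy cohort, accessible tumours were sampled at the same time points (baseline cycle 1 day −7; cycle 1 day 22). Gli-1 IHC scored stromal versus epithelial nuclear staining.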

[3] = system: B837Tx medulloblastoma allograft; conditions: oral administration; cited from earlier work
[4] = system: pancreatic tumor model with elevated Shh (sonic hedgehog) expression; conditions: stated in introduction; cited from earlier work
SCLC tumors = conditions: cited from earlier work
[5] = system: transgenic pancreatic cancer models; conditions: cited from earlier work
Smo receptor = conditions: read-out: IC50, binding to the Smo receptor; stated in introduction; cited from earlier work

In the case of `CC1=C2C[C@H]3[C@@H](CC[C@@H]4C[C@H](NS(C)(=O)=O)CC[C@@]43C)[C@@H]2CC[C@@]2(C1)O[C@@H]1C[C@H](C)CN[C@H]1[C@H]2C` [IPI-926], the “Dysgeusia, treatment-emergent adverse event” value ([1]; <130 mg (n = 5), Grade 1–2) is reported as 1 (20) n (%), the “Fatigue, treatment-emergent adverse event” value ([1]; <130 mg (n = 5), Grade 1–2) is reported as 2 (40) n (%) and the “Hemoglobin (lab), treatment-emergent adverse event” value (“Hemoglobin (lab)” below) ([1]; <130 mg (n = 5), Grade 1–2) is reported as 3 (60) n (%). For the same molecule, the “Muscle spasms, treatment-emergent adverse event” value ([1]; <130 mg (n = 5), Grade 1–2) was 2 (40) n (%), the “Nausea, treatment-emergent adverse event” value ([1]; <130 mg (n = 5), Grade 1–2) was 1 (20) n (%) and the “Thrombocytopenia (lab), treatment-emergent adverse event” value (“Thrombocytopenia (lab)” for short) ([1]; <130 mg (n = 5), Grade 1–2) was 0 (0) n (%). For the same molecule, the “Vomiting, treatment-emergent adverse event” value ([1]; <130 mg (n = 5), Grade 1–2) was 0 (0) n (%), the “ALT elevation (lab), treatment-emergent adverse event” value (“ALT elevation (lab)” below) ([1]; <130 mg (n = 5), Grade ≥3) was 0 (0) n (%) and the “AST elevation (lab), treatment-emergent adverse event” value (shortened to “AST elevation (lab)”) ([1]; <130 mg (n = 5), Grade ≥3) was 0 (0) n (%). For the same molecule, the “Alopecia, treatment-emergent adverse event” value ([1]; <130 mg (n = 5), Grade ≥3) was 0 (0) n (%), the “Decreased appetite, treatment-emergent adverse event” value (“Decreased appetite” for short) ([1]; <130 mg (n = 5), Grade ≥3) was 0 (0) n (%) and the “Diarrhea, treatment-emergent adverse event” value ([1]; <130 mg (n = 5), Grade ≥3) was 0 (0) n (%). The “Dysgeusia, treatment-emergent adverse event” value ([1]; <130 mg (n = 5), Grade ≥3) was 0 (0) n (%), the “Fatigue, treatment-emergent adverse event” value ([1]; <130 mg (n = 5), Grade ≥3) was 0 (0) n (%) and the “Hemoglobin (lab)” value ([1]; <130 mg (n = 5), Grade ≥3) was 0 (0) n (%). The “Muscle spasms, treatment-emergent adverse event” value ([1]; <130 mg (n = 5), Grade ≥3) was 0 (0) n (%), the “Nausea, treatment-emergent adverse event” value ([1]; <130 mg (n = 5), Grade ≥3) was 0 (0) n (%) and the “Thrombocytopenia (lab)” value ([1]; <130 mg (n = 5), Grade ≥3) was 0 (0) n (%). The “Vomiting, treatment-emergent adverse event” value ([1]; <130 mg (n = 5), Grade ≥3) was 0 (0) n (%), the “ALT elevation (lab)” value ([1]; >160 mg (n = 15), Grade 1–2) was 11 (73) n (%) and the “AST elevation (lab)” value ([1]; >160 mg (n = 15), Grade 1–2) was 12 (80) n (%). The “Alopecia, treatment-emergent adverse event” value ([1]; >160 mg (n = 15), Grade 1–2) was 2 (13) n (%), the “Decreased appetite” value ([1]; >160 mg (n = 15), Grade 1–2) was 4 (27) n (%) and the “Diarrhea, treatment-emergent adverse event” value ([1]; >160 mg (n = 15), Grade 1–2) was 2 (13) n (%). For the same molecule, the “Dysgeusia, treatment-emergent adverse event” value ([1]; >160 mg (n = 15), Grade 1–2) was 1 (7) n (%), the “Fatigue, treatment-emergent adverse event” value ([1]; >160 mg (n = 15), Grade 1–2) was 6 (40) n (%) and the “Hemoglobin (lab)” value ([1]; >160 mg (n = 15), Grade 1–2) was 12 (80) n (%). For the same molecule, the “Muscle spasms, treatment-emergent adverse event” value ([1]; >160 mg (n = 15), Grade 1–2) was 4 (27) n (%), the “Nausea, treatment-emergent adverse event” value ([1]; >160 mg (n = 15), Grade 1–2) was 7 (47) n (%) and the “Thrombocytopenia (lab)” value ([1]; >160 mg (n = 15), Grade 1–2) was 1 (7) n (%). For the same molecule, the “Vomiting, treatment-emergent adverse event” value ([1]; >160 mg (n = 15), Grade 1–2) was 5 (33) n (%), the “ALT elevation (lab)” value ([1]; >160 mg (n = 15), Grade ≥3) was 4 (27) n (%) and the “AST elevation (lab)” value ([1]; >160 mg (n = 15), Grade ≥3) was 3 (20) n (%). For the same molecule, the “Alopecia, treatment-emergent adverse event” value ([1]; >160 mg (n = 15), Grade ≥3) was 0 (0) n (%), the “Decreased appetite” value ([1]; >160 mg (n = 15), Grade ≥3) was 1 (7) n (%) and the “Diarrhea, treatment-emergent adverse event” value ([1]; >160 mg (n = 15), Grade ≥3) was 0 (0) n (%). For the same molecule, the “Dysgeusia, treatment-emergent adverse event” value ([1]; >160 mg (n = 15), Grade ≥3) was 0 (0) n (%), the “Fatigue, treatment-emergent adverse event” value ([1]; >160 mg (n = 15), Grade ≥3) was 2 (13) n (%) and the “Hemoglobin (lab)” value ([1]; >160 mg (n = 15), Grade ≥3) was 1 (7) n (%). For the same molecule, the “Muscle spasms, treatment-emergent adverse event” value ([1]; >160 mg (n = 15), Grade ≥3) was 0 (0) n (%), the “Nausea, treatment-emergent adverse event” value ([1]; >160 mg (n = 15), Grade ≥3) was 0 (0) n (%) and the “Thrombocytopenia (lab)” value ([1]; >160 mg (n = 15), Grade ≥3) was 0 (0) n (%). The “Vomiting, treatment-emergent adverse event” value ([1]; >160 mg (n = 15), Grade ≥3) was 0 (0) n (%), the “recommended phase II / single-agent dose” value ([1]; QD, 28-day cycles) was 160 mg and the “dose levels well tolerated” value ([1]; administered QD) was “up to 160 mg”. The hematologic toxicity ([1]; all dose levels) was “not associated with hematologic toxicity; also recorded: No significant hematologic toxicities”, the patients reporting alopecia ([1]; at the MTD) was 22% and the “patients reporting muscle spasms” value ([1]; at the MTD) was 33%. For the same molecule, the CL/F ([2]; 20 mg QD oral (n = 1)) was 111 (NC) L/h, the CL/F ([2]; 30 mg QD oral (n = 1)) was 59.0 (NC) L/h and the CL/F ([2]; 40 mg QD oral (n = 1)) was 50.0 (NC) L/h. The CL/F ([2]; 60 mg QD oral (n = 1)) was 28.6 (NC) L/h, the CL/F ([2]; 130 mg QD oral, n = 4) was 23.0 (36.0) ^b L/h and the CL/F ([2]; 160 mg QD oral (n = 4)) was 21.2 (38.5) L/h. For the same molecule, the CL/F ([2]; 180 mg QD oral (n = 1)) was 14.0 (NC) L/h, the CL/F ([2]; 200 mg QD oral (n = 1)) was 13.3 (NC) L/h and the CL/F ([2]; 210 mg QD oral (n = 5)) was 20.6 (35.5) L/h. For the same molecule, the “mean oral clearance (CL/F)” value ([2]; 130-mg dose level, expanded phases) was 27.4 L/h, the “mean oral clearance (CL/F)” value ([2]; 160-mg dose level, expanded phases) was 20.1 L/h and the half-life ([2]; human, po) was 20 to 40 h. It also gave a half-life ([2]; human, po, 130 mg) of 19.3 h, a half-life ([2]; human, po, 160 mg) of 17.3 h and a half-life ([2]; human, po, 180 mg) of 16.1 h. The half-life ([2]; human, po, 200 mg) was 12.7 h, the Tmax ([2]; human, plasma, po, Tmax (slow absorption), overall summary, patients) was 2 to 8 h and the “dose dependence of mean AUC0–24 and Cmax” value ([2]; single and multiple doses of 130 to 160 mg, expanded phases) was “dose-proportional manner”. For the same molecule, the “patients with a decrease in Gli-1 transcript level in normal skin biopsies” value (Gli-1 mRNA; 48 of 65 patients, after 21 days of treatment) was 74%, the “Gli-1 transcript reduction in stroma (LCM quantitative RT-PCR)” value (Gli-1 mRNA; rectal adenocarcinoma patient biopsy, cycle 1, day 22 vs baseline) was “about 7 fold” and the “Gli-1 stromal staining (IHC)” value (Gli-1 mRNA; rectal adenocarcinoma posttreatment biopsy, cycle 1, day 22) was “reduced Gli-1 stromal staining”. For the same molecule, the “inhibition of HhP activity (downregulation of Gli1 mRNA)” value [3] was “dose-dependent inhibition of HhP activity”, the “survival of mice bearing orthotopically implanted tumors” value [3] was “significant prolongation of survival” and the “Shh signaling in surrounding stromal tissue (Gli1 mRNA)” value [4] was “inhibited Shh signaling”. For the same molecule, the tumor growth [4] was “slows tumor growth”, the “regrowth of SCLC tumors following chemotherapy” value (SCLC tumors) was “delays regrowth” and the “intratumoral concentration of gemcitabine” value [5] was “enhanced intratumoral concentration of gemcitabine”. For the same molecule, the IC50 (Smo receptor) was 1.4 nM.
